This note sets out measurements from ChEMBL document CHEMBL1287718, “1-Benzyl derivatives of 5-(arylamino)uracils as anti-HIV-1 and anti-EBV agents” (Bioorg Med Chem, 2010).

Data set [1] deals with Human immunodeficiency virus 1. Briefly: Antiviral activity against Human immunodeficiency virus 1 infected in human CEM-SS cells assessed as virus induced cytopathic effects. The format is functional, organism-based. Conditions: Human immunodeficiency virus 1, CEM-SS. In a few lines:
(§1)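 EC50 is the concentration that reduces virus replication by 50%. CC50 is the concentration giving 50% loss of viability in uninfected cells. Both are calculated by linear regression analysis. The selectivity index is CC50 divided by EC50.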

Data set [2] is described as follows: Cytotoxicity against human CEM-SS cells assessed as cell viability by XTT assay. The format is cell-based. In a few lines:
as §1

Data set [3] can be described thus: Selectivity index, ratio of CC50 for human CEM-SS cells to EC50 for Human immunodeficiency virus 1 infected in human CEM-SS cells. The conditions noted are these: read-out: Ratio CC50/EC50. Type of data set: toxicity, cell-based. The gist of the method: as §1
The subject of another data set is Human gammaherpesvirus 4. Briefly: Antiviral activity against Epstein-Barr virus infected in human Akata cells assessed as virus induced cytopathic effects by XTT assay. The format is functional, organism-based. Conditions: human gammaherpesvirus 4, Akata. The gist of the method: as §1
Data set [4] is described as follows: Cytotoxicity against human Akata cells assessed as cell viability by XTT assay. Type of data set: cell-based. In a few lines:
as §1

Data set [5] is described as follows: Selectivity index, ratio of CC50 for human Akata cells to EC50 for Epstein-Barr virus infected in human Akata cells. The format is toxicity, cell-based. The conditions noted are these: read-out: Ratio CC50/EC50. In a few lines: as §1

SMILES strings stand for the structures.

The term EC50 denotes the concentration that produces a half-maximal response. What is called CC50 is the concentration that lowers cell viability or growth by half. As for `Cc1cc(C)cc(Cn2cc(NCc3ccccc3)c(=O)[nH]c2=O)c1`, the EC50 in data set [1] was found to be 9.5 µM. Besides, the CC50 in data set [2] is 168 µM. For the same compound, the selectivity ratio in data set [3] came out at 17.8.
Regarding `O=c1[nH]c(=O)n(Cc2ccc(Cl)cc2Cl)cc1NCc1ccccc1`, the values for the EC50 (in data set [1]; with Human gammaherpesvirus 4) were 54.6 µM and 39.6 µM, respectively. Further, the CC50 in data set [2] was more than 100 µM; in data set [4], 96.3 µM. In addition, the selectivity ratio in data set [3] is more than 1.8; in data set [5], 2.4.
On to `O=c1[nH]c(=O)n([C@H]2CO[C@@H](CO)O2)cc1I`, for which the EC50 in the data set on Human gammaherpesvirus 4 was found to be 0.033 µM. For the same compound, the CC50 in data set [4] is more than 100 µM. In addition, in data set [5], the selectivity ratio was more than 3030.
With `O=c1[nH]c(=O)n(Cc2ccccc2)cc1Nc1ccccc1`, the EC50 in data set [1] was more than 100 µM. The CC50 in data set [2] is more than 100 µM.
On to `Cc1ccc(Nc2cn(Cc3ccc(Cl)cc3Cl)c(=O)[nH]c2=O)cc1`, for which, in the data set on Human gammaherpesvirus 4, the 50% effective concentration (EC50) stood at 43.3 µM. For the same compound, the CC50 in data set [4] stood at 92.3 µM. Besides, in data set [5], the selectivity ratio was 2.1.
As to `Cc1ccccc1Cn1cc(Nc2ccccc2)c(=O)[nH]c1=O`, the EC50 was more than 100 µM in data set [1] and 12 µM with Human gammaherpesvirus 4. Further, the CC50 in data set [2] and in data set [4] was more than 100 µM in each case. Further, the selectivity ratio in data set [5] was more than 8.3.
Take `O=c1[nH]c(=O)n(Cc2ccc(Cl)cc2Cl)cc1NCCc1ccccc1`: the EC50 in data set [1] was found to be 42.7 µM; in the data set on Human gammaherpesvirus 4, 67.2 µM. Also, the CC50 in data set [2] and in data set [4] was more than 100 µM in each case. For the same compound, the selectivity ratio was more than 2.34 in data set [3] and more than 1.5 in data set [5].
For `Cc1cn([C@H]2C[C@H](N=[N+]=[N-])[C@@H](CO)O2)c(=O)[nH]c1=O` [ZIDOVUDINE], the EC50 in data set [1] was determined as 0.008 µM. In addition, in data set [2], the CC50 was more than 1 µM. For the same compound, the selectivity ratio in data set [3] is more than 125.
`O=c1[nH]c(=O)n(Cc2cccc(Cl)c2)cc1Nc1ccccc1`: the EC50 with Human gammaherpesvirus 4 was 20 µM. In data set [4], the CC50 is more than 100 µM. Besides, the selectivity ratio in data set [5] was more than 5.
For the compound `Cc1cc(C)cc(Cn2cc(Nc3ccccc3)c(=O)[nH]c2=O)c1`, the results for the EC50 (in data set [1]; in the data set on Human gammaherpesvirus 4) were 11.9 µM and more than 20 µM, respectively. For the same compound, the CC50 in data set [2] is more than 200 µM; in data set [4], 96.2 µM. For the same compound, the selectivity ratio in data set [3] was more than 16.8; in data set [5], less than 4.8.
Regarding `Cc1cccc(Cn2cc(Nc3ccccc3)c(=O)[nH]c2=O)c1`, the EC50 turned out to be 44.7 µM in data set [1] and 99.1 µM in the data set on Human gammaherpesvirus 4. For the same compound, the CC50 is more than 200 µM in data set [2] and more than 100 µM in data set [4]. Besides, the values for the selectivity ratio in data set [3] and in data set [5] were more than 4.5 and more than 1, respectively.
On to `O=c1[nH]c(=O)n(Cc2cccc(Oc3ccccc3)c2)cc1Nc1ccccc1`, for which the figures for the EC50 (in data set [1]; with Human gammaherpesvirus 4) were more than 100 µM and 2.3 µM, respectively. The CC50 in data set [2] and in data set [4] was more than 100 µM throughout. Besides, in data set [5], the selectivity ratio was more than 43.
